Reference: PubChem BioAssay
Activity calls are given as the source filed them.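 How the source made its calls: active means active in primary screen and both duplicates, each dropping signal beyond three positive-control SD with fluorescence still positive; inactive means the rest.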

Target: Short transient receptor potential channel 6 (Mus musculus) (UniProt Q61143)
Experiment: TRPC6 blockade by TRPC4 inhibitor hits – cell-based, HEK293, membrane potential dye, duplicate, selectivity assay for TRPC4 inhibitor project, confirmation (AID 434948)
Settings: HEK293 TRPC6, membrane potential dye fluorescence, at 10 µM, stimulated with maximal-effect acetylcholine
Outline: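 System: TRPC6-expressing HEK293 cells. Timing: dye 45 min RT, compound 110 s, agonist read 110 s. Measured by: kinetic fluorescence of membrane potential dye with 5 s baseline.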

Sequence of Short transient receptor potential channel 6 (Mus musculus) (Q61143 whole entry, looked up): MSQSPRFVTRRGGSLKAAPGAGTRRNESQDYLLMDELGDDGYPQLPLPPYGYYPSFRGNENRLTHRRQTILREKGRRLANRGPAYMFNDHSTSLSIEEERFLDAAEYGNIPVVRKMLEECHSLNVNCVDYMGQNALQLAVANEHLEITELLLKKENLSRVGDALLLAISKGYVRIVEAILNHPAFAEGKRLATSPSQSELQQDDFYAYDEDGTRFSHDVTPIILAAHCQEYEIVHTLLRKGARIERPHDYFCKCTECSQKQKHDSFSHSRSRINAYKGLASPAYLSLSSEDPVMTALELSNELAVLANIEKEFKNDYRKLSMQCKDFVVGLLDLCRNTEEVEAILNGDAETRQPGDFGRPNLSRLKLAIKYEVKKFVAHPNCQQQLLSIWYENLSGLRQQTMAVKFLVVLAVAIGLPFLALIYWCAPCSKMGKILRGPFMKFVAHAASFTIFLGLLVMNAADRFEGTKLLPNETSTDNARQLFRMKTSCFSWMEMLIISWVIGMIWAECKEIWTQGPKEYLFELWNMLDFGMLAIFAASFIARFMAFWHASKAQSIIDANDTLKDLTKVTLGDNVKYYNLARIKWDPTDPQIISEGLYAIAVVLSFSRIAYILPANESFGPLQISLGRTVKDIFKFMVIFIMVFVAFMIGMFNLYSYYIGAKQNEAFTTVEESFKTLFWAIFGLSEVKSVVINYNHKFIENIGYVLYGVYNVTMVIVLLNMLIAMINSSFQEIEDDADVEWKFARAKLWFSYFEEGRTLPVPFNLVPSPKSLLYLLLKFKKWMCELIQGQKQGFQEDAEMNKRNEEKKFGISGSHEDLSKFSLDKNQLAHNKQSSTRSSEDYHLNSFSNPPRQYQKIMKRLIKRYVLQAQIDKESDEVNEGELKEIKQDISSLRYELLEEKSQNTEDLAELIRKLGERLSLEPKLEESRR

outcome, inactive:
CC1CCCCN1S(=O)(=O)c1ccc(C(=O)N(CCCN(C)C)c2nc3ccc(Br)cc3s2)cc1 (stereo unspecified), CC(C)(C)C(=O)NC(=S)NNC(=O)c1ccc(-c2ccccc2)cc1, CCCOc1ccc(C(=O)NNC(=S)NC(=O)c2ccccc2)cc1, OCCN1CCN(Cc2cc(Br)cc(Br)c2O)CC1, c1ccc(Nc2nc(Nc3ccccc3)nc(N3CCNCC3)n2)cc1, O=c1c2cc(Br)ccc2nc(-c2cccc(C(F)(F)F)c2)n1O, COc1cc(OC)cc(C(=O)NC(=S)NNC(=O)[C@H]2C[C@@H]2c2ccccc2)c1, c1ccc2c(c1)CCN(c1ncnc3c1[nH]c1ccccc13)C2, O=C(CCc1ccccc1)NNC(=S)NC(=O)c1ccc(Cl)cc1, Cc1cccc(C(=O)NNC(=S)NC(=O)c2cccs2)c1, CN(C)CCCN(C(=O)c1ccc(S(=O)(=O)N2CCCCCC2)cc1)c1nc2ccc(F)cc2s1, CC[C@@H](C(=O)[C@@H](C)[C@@H](O)[C@H](C)CCc1ccc(C)c(O)c1C(=O)O)[C@H]1O[C@](CC)([C@H]2CC[C@](O)(CC)[C@H](C)O2)C[C@@H]1C, Cc1occc1C(=O)NNC(=S)NC(=O)COc1ccc(Cl)cc1Cl, COc1cc(OC)cc(C(=O)N[C@H](C(=O)OCC(=O)NC(C)c2ccccc2)C(C)C)c1 (stereo partly specified), O=C(NC(=S)NNC(=O)[C@H]1C[C@@H]1c1ccccc1)c1cccc(F)c1, CCOc1ccccc1OCC(=O)Nc1cc(S(=O)(=O)N2CCCCC2)ccc1N1CCN(CC)CC1
